This note sets out measurements from ChEMBL document CHEMBL1781968, “δ-Carbolines and their ring-opened analogs: synthesis and evaluation against fungal and bacterial opportunistic pathogens” (Eur J Med Chem, 2011).

Active and inactive are the calls of the source. Where only a bound is given, the exact number is not on record here.

As usually defined, the IC50 is the concentration at which inhibition is half-maximal. Broadly, the MFC is the smallest concentration meeting the test's criterion for killing the fungus. For orientation: MIC means the lowest concentration found to suppress growth. One may read the MBC as the smallest concentration meeting the test's criterion for killing.

The test system of one series is Aspergillus fumigatus. As to the kind of experiment: Antifungal activity against Aspergillus fumigatus ATCC 204305 by NCCLS method. It counts as functional, organism-based. The method in brief:
(§1)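 Modified NCCLS microdilution for fungi. Samples in DMSO serially diluted with 0.9% saline, in duplicate, final concentrations from 20 μg/mL down. Inocula matched to 0.5 McFarland (630 nm) and diluted in Sabouraud dextrose broth. Growth, solvent and medium controls included. OD 530 nm read before and after incubation. IC50 from percent growth curve. MIC is no detectable growth. MFC is lowest concentration killing the organism.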

For the next series, the system named is Cryptococcus neoformans. The series can be described thus: Antifungal activity against Cryptococcus neoformans ATCC 90113 by NCCLS method. It counts as functional, organism-based. The method in brief: as §1
The test system of series [1] is Staphylococcus aureus. As to the kind of experiment: Antibacterial activity against Staphylococcus aureus ATCC 29213 by NCCLS method. It counts as functional, organism-based. The method in brief:
(§2)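 Broth microdilution (modified NCCLS). Samples in DMSO serially diluted in 0.9% saline, tested in duplicate, highest final concentration 20 μg/mL. Inoculum matched to 0.5 McFarland standard by absorbance at 630 nm, then diluted in cation-adjusted Mueller–Hinton broth. Growth, solvent and medium controls on each plate. Absorbance at 530 nm read before and after incubation. IC50 taken from percent growth versus concentration plot; MIC is lowest concentration with no detectable growth; MBC is lowest concentration killing the organism.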

Another series has as its system Candida albicans. As to the kind of experiment: Antifungal activity against Candida albicans ATCC 90028 by NCCLS method. The series is classed as functional, organism-based. An outline of the steps:
as §1

Series [2] has as its system Mycobacterium intracellulare. The series can be described thus: Antibacterial activity against Mycobacterium intracellular ATCC 23068 by alamar blue method. It counts as functional, organism-based. The method in brief: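 Modified Alamar blue method (Franzblau). Samples in DMSO serially diluted in 0.9% saline, in duplicate, final concentrations starting at 20 μg/mL. Inoculum adjusted to 0.5 McFarland, then diluted in Middlebrook 7H9 with OADC enrichment plus 5% Alamar blue. Fluorescence read (ex 544/em 590 nm) before and after incubation. IC50 from percent growth versus concentration. MIC is no detectable growth.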
On the technique in general: Alamar Blue is a resazurin reagent that responds to reducing activity.

In series [3] the test system is Escherichia coli. The series can be described thus: Antibacterial activity against Escherichia coli by NCCLS method. It counts as functional, organism-based. The method in brief: (§3)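 Modified NCCLS broth microdilution. DMSO-dissolved samples serially diluted in 0.9% saline, tested in duplicate, final concentrations starting at 20 μg/mL. Inoculum set to 0.5 McFarland (absorbance 630 nm) and diluted in cation-adjusted Mueller–Hinton broth. Growth, solvent and medium controls on each plate. Read at 530 nm before and after incubation. IC50 from percent growth versus concentration. MIC is lowest concentration with no detectable growth.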

Series [4] can be described thus: Cytotoxicity against african green monkey Vero cell after 48 hrs by neutral red uptake assay. To be noted: chlorocebus sabaeus, Vero cells; read-out: TC50. The series is classed as cell-based. The method in brief: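 VERO kidney fibroblasts seeded at 25,000 cells/well and incubated 24 h. Compounds added, highest concentration 10 μg/mL, then 48 h further incubation. Viable cells measured by neutral red assay. IC50 taken from growth-inhibition dose curves. Doxorubicin as positive control, DMSO as vehicle control.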

Series [5] deals with Staphylococcus aureus. As to the kind of experiment: Antibacterial activity against methicillin-resistant Staphylococcus aureus ATCC 33591 by NCCLS method. The series is classed as functional, organism-based. An outline of the steps: as §2
Series [6] concerns Escherichia coli. The series can be described thus: Antibacterial activity against Escherichia coli at 20 ug/ml by NCCLS method. The series is classed as functional, organism-based. An outline of the steps: as §3

Regarding `C[n+]1cccc2c1c1cccc(Cl)c1n2CCCCCC1CCCCC1.[I-]`, the IC50 in the series with Aspergillus fumigatus amounted to 16 µg/mL; with Cryptococcus neoformans, 0.3 µg/mL; in the series on Staphylococcus aureus [1], 0.2 µg/mL; in the series on Candida albicans it was 2.5 µg/mL; in [2] it was 0.5 µg/mL; in the series with Escherichia coli [3], 5.7 µg/mL. The molecule further yielded an IC50 with Staphylococcus aureus [5] of 1.2 µg/mL. The MFC in the series with Aspergillus fumigatus came out at 20 µg/mL; against Cryptococcus neoformans, 0.6 µg/mL; in the series with Candida albicans, 5 µg/mL. Moreover, the MIC against Aspergillus fumigatus was 20 µg/mL; in the series on Cryptococcus neoformans, 0.6 µg/mL; in the series on Staphylococcus aureus [1], 0.3 µg/mL; with Candida albicans, 5 µg/mL; in series [2], 0.6 µg/mL; against Escherichia coli [3] it was > 20 µg/mL. Inhibition of growth with Staphylococcus aureus [5] (MIC) required 2.5 µg/mL. For the same molecule, the MBC is 10 µg/mL against Staphylococcus aureus [1], 5 µg/mL in [2], > 20 µg/mL against Escherichia coli [3] and 5 µg/mL in the series with Staphylococcus aureus [5]. Also, in series [4], the CC50 at 48 h is > 10 µg/mL.

Turning to `C[n+]1cccc(N(CCCCCC2CCCCC2)c2ccccc2C#N)c1.[I-]`, the result in the series with Escherichia coli [6] was inactive. In the series on Staphylococcus aureus [1], this molecule showed an IC50 of 1.3 µg/mL, an MBC of 10 µg/mL and an MIC of 2.5 µg/mL. In series [2], this molecule registered a 50% inhibitory concentration (IC50) of 3.5 µg/mL, an MBC of 20 µg/mL and an MIC of 5 µg/mL. In addition, in the series on Staphylococcus aureus [5], 6.4 µg/mL corresponded to half-maximal inhibition (IC50), the MBC was 20 µg/mL and it took 20 µg/mL to inhibit growth (MIC).

For the molecule `COc1ccc2c(c1)c1c(ccc[n+]1C)n2CCCCCC1CCCCC1.[I-]`, the IC50 with Aspergillus fumigatus amounted to 16 µg/mL; in the series on Cryptococcus neoformans, 0.7 µg/mL; in the series on Staphylococcus aureus [1] it was 0.7 µg/mL; with Candida albicans it was 7.4 µg/mL; in series [2], 1.6 µg/mL; in the series with Escherichia coli [3], 12 µg/mL. This molecule showed an IC50 with Staphylococcus aureus [5] of 3.3 µg/mL. Moreover, the results for the MFC against Aspergillus fumigatus, with Cryptococcus neoformans and in the series on Candida albicans were > 20 µg/mL, 1.3 µg/mL and > 20 µg/mL, respectively. Besides, the MIC against Aspergillus fumigatus is > 20 µg/mL; against Cryptococcus neoformans, 1.3 µg/mL; in the series with Staphylococcus aureus [1] it was 1.3 µg/mL; in the series on Candida albicans, 20 µg/mL; in series [2], 2.5 µg/mL; against Escherichia coli [3], > 20 µg/mL. In the series with Staphylococcus aureus [5], this molecule came in with an MIC of 5 µg/mL. Also, the minimal bactericidal concentration (MBC) was 20 µg/mL in the series on Staphylococcus aureus [1], 2.5 µg/mL in series [2], > 20 µg/mL with Escherichia coli [3] and 20 µg/mL against Staphylococcus aureus [5]. In addition, the CC50 at 48 h in [4] was > 10 µg/mL.

For the molecule `CSc1ccc2c(c1)c1c(ccc[n+]1C)n2CCCCCC1CCCCC1.[I-]`, the IC50 in the series with Aspergillus fumigatus stood at 13 µg/mL; in the series on Cryptococcus neoformans, 0.3 µg/mL; in the series on Staphylococcus aureus [1] it was 0.4 µg/mL; in the series on Candida albicans, 2.1 µg/mL; in series [2], 0.7 µg/mL; in the series with Escherichia coli [3], 5.6 µg/mL. The IC50 in the series on Staphylococcus aureus [5] was determined as 1.1 µg/mL. Moreover, the minimum fungicidal concentration (MFC) against Aspergillus fumigatus came to 20 µg/mL; against Cryptococcus neoformans, 0.6 µg/mL; in the series on Candida albicans, 5 µg/mL. Besides, the minimal inhibitory concentration (MIC) against Aspergillus fumigatus was 20 µg/mL; against Cryptococcus neoformans, 0.6 µg/mL; with Staphylococcus aureus [1], 0.6 µg/mL; against Candida albicans it was 5 µg/mL; in series [2] it was 1.3 µg/mL; with Escherichia coli [3], > 20 µg/mL. Besides, the MIC against Staphylococcus aureus [5] is 2.5 µg/mL. The MBC against Staphylococcus aureus [1] is 5 µg/mL; in series [2], 2.5 µg/mL; with Escherichia coli [3], > 20 µg/mL; in the series with Staphylococcus aureus [5] it was 10 µg/mL. For the same molecule, the CC50 at 48 h in [4] is > 10 µg/mL.

In the case of `C[n+]1cccc2c1c1ccc(Cl)cc1n2CCCCCC1CCCCC1.[I-]`, the IC50 with Aspergillus fumigatus is 16 µg/mL; in the series with Cryptococcus neoformans it was 0.3 µg/mL; in the series on Staphylococcus aureus [1], 0.4 µg/mL; in the series on Candida albicans, 2.9 µg/mL; in series [2], 0.7 µg/mL; with Escherichia coli [3], 5.9 µg/mL. The molecule also had an IC50 in the series on Staphylococcus aureus [5] of 1.2 µg/mL. Moreover, the MFC against Aspergillus fumigatus was > 20 µg/mL; with Cryptococcus neoformans it was 0.6 µg/mL; with Candida albicans, 10 µg/mL. Besides, the MIC with Aspergillus fumigatus was 20 µg/mL; against Cryptococcus neoformans, 0.6 µg/mL; against Staphylococcus aureus [1], 0.6 µg/mL; against Candida albicans, 5 µg/mL; in series [2], 1.3 µg/mL; against Escherichia coli [3] it was > 20 µg/mL. It took 2.5 µg/mL to inhibit growth in the series with Staphylococcus aureus [5] (MIC). Also, the minimum bactericidal concentration (MBC) is 5 µg/mL against Staphylococcus aureus [1], 5 µg/mL in [2], > 20 µg/mL with Escherichia coli [3] and 2.5 µg/mL against Staphylococcus aureus [5]. For the same molecule, in [4], the CC50 at 48 h was > 10 µg/mL.
